Assay results reported in ChEMBL document CHEMBL1124655, “Substituted 5-amino-4,5,6,7-tetrahydroindazoles as partial ergoline structures with dopaminergic activity” (J Med Chem, 1989).
The source made the active and inactive calls. The rule behind the calls is not given here.

Assays:
[1] = test system: Rattus norvegicus; experiment: Effect on 3,4-Dihydroxyphenylacetic acid concentration in whole rat brain when 10 mg/Kg was administered intraperitoneally; format: functional
Outline: (§1)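 Rats dosed 10 mg/kg ip. Whole-brain dopamine, DOPAC and HVA measured by liquid chromatography with electrochemical detection, expressed as nmol/g and as % change from a control group. Mean ± SE, five rats per group; significance at P<0.05.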

[2] = target: T1, D(2) dopamine receptor (Bos taurus, UniProt P20288); experiment: Inhibitory activity against dopamine receptor D2 in calf corpus striatum using [3H]spiperone as radioligand; format: tissue-based
T1 sequence (P20288 whole entry): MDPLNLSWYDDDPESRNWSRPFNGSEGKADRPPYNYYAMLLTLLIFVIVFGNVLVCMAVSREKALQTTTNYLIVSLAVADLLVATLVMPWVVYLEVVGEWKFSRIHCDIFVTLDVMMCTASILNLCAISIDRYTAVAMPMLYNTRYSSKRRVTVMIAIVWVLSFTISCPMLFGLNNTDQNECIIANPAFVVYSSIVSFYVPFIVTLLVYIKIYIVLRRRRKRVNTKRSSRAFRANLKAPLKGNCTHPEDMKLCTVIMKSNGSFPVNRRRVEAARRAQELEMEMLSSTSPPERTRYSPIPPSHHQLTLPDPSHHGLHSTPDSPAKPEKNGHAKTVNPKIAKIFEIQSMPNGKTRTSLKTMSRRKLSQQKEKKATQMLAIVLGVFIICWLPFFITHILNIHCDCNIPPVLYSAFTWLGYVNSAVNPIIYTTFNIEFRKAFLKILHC
Outline: (§2)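 Displacement of [3H]spiperone binding in calf corpus striatum membranes; some values given as percent displacement at 1000 nM.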

[3] = test system: Rattus norvegicus; experiment: Inhibition of serum prolactin concentration in rats when 5 mg/Kg was administered intraperitoneally; format: functional
Outline: (§3)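 Prolactin in serum of nonreserpinized male rats (Clemens method) after 5 mg/kg ip. Values are mean ± SE for 6-10 rats; significance versus control at P<0.05.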

[4] = test system: Rattus norvegicus; experiment: Effect on serum corticosterone level […] when 10 mg/Kg was administered intraperitoneally; format: functional
Outline: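 Rats dosed 10 mg/kg ip. Serum corticosterone determined spectrofluorometrically (Solem and Brinck-Johnsen method), reported as µg/100 mL versus a vehicle group and as % change from control. Mean ± SE, five rats per group; significance P<0.05.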

[5] = target: T2, D(2) dopamine receptor (Rattus norvegicus, UniProt P61169); experiment: (§4) Inhibitory activity against dopamine receptor D2 in rat corpus striatum using [3H]apomorphine as radioligand; format: tissue-based
T2 sequence (P61169 whole entry): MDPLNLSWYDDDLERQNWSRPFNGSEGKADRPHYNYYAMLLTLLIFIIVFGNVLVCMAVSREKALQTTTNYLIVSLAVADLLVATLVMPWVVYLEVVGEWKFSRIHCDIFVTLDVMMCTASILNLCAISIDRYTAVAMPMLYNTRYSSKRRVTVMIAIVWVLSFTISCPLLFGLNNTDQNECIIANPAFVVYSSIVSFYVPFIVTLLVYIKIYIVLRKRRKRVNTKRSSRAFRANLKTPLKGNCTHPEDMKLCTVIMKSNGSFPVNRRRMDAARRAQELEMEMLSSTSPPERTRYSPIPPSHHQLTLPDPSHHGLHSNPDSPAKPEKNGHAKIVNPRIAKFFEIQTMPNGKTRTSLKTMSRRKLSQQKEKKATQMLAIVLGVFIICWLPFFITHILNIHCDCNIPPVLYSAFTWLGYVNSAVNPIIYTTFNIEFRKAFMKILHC
Outline: (§5)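 Displacement of [3H]apomorphine binding in rat corpus striatum membranes; some values given as percent displacement at 1000 nM.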

[6] = test system: Rattus norvegicus; experiment: (§6) Effect on homovanillic acid concentration in whole rat brain when 10 mg/Kg was administered intraperitoneally; format: functional; outline: as §1
[7] = test system: Rattus norvegicus; experiment: Reduction of serum prolactin concentration in rats, 5 mg/Kg administered intraperitoneally; format: functional; outline: as §3
[8] = test system: Rattus norvegicus; experiment: Effect on dopamine concentration in whole rat brain when 10 mg/Kg was administered intraperitoneally; format: functional; outline: as §1
[9] = test system: Rattus norvegicus; experiment: Inhibition of serum prolactin concentration in rats when 5 mg/Kg was administered intraperitoneally; NS means not significant; format: functional, organism-based; outline: as §3
[10] = target: T1, D(2) dopamine receptor; experiment: (§7) Inhibitory activity against Dopamine receptor D2 in calf corpus striatum using [3H]spiperone as radioligand; format: tissue-based; outline: as §2
[11] = target: T2, D(2) dopamine receptor; experiment: Inhibitory activity against Dopamine receptor D2 in rat corpus striatum using [3H]Apomorphine as radioligand; format: tissue-based; outline: as §5
[12] = test system: Rattus norvegicus; experiment: Inhibition of serum prolactin concentration in rats when 5 mg/kg was administered intraperitoneally; format: functional; settings: ip, route intraperitoneal; outline: as §3
[13] = test system: Rattus norvegicus; experiment: Effect on homovanillic acid concentration in whole rat brain when 10 mg/kg was administered intraperitoneally; format: functional; settings: route intraperitoneal
Outline: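 Rats dosed ip at 10 mg/kg. Whole brain was assayed for HVA, with dopamine and DOPAC measured alongside, by liquid chromatography with electrochemical detection. Levels are in nmol/g and expressed as % change from control. Values are mean ± standard error for five rats per group. Significance versus control was taken at P<0.05.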

[14] = target: D(2) dopamine receptor (Bos taurus) (UniProt P20288); experiment: Inhibitory activity against dopamine receptor D2 in calf corpus striatum using [3H]-Spiperone as radioligand; format: tissue-based; outline: as §2
Chain of D(2) dopamine receptor (Bos taurus) (P20288 whole entry): as the sequence (P20288 whole entry) above

[15] = target: D(2) dopamine receptor (Rattus norvegicus) (UniProt P61169); experiment: as §4; format: tissue-based; outline: as §5
Chain of D(2) dopamine receptor (Rattus norvegicus) (P61169 whole entry): as the sequence (P61169 whole entry) above

[16] = target: D(2) dopamine receptor (Rattus norvegicus) (UniProt P61169); experiment: Inhibitory activity against Dopamine receptor D2 in rat corpus striatum using [3H]apomorphine as radioligand; format: tissue-based; outline: as §5
[17] = target: D(2) dopamine receptor (Bos taurus) (UniProt P20288); experiment: as §7; format: tissue-based; outline: as §2
[18] = test system: Rattus norvegicus; experiment: Dopa accumulation in GBL-treated rats after the administration at a dose of 1.0 mg/Kg; format: functional
Outline: (§8)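 Male rats given compound ip; γ-butyrolactone 500 mg/kg ip 10 min later, then decarboxylase inhibitor NSD 1015 100 mg/kg ip 5 min after GBL and 40 min before sacrifice. Striatal dopa accumulation measured by LC with electrochemical detection; Roth autoreceptor paradigm. Values are mean ± SE, five rats per group; one control group received no GBL.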

[19] = organism: Rattus norvegicus; experiment: Dopa accumulation in GBL-treated rats in the absence of the compound; format: functional; outline: as §8
[20] = test system: Rattus norvegicus; experiment: Dopa accumulation in GBL-treated rats after the administration at a dose of 3 mg/Kg; format: functional; outline: as §8
[21] = test system: Rattus norvegicus; experiment: Effect on dopamine concentration in whole rat brain when 10 mg/Kg 10 mg/kg was administered intraperitoneally; format: functional; settings: route intraperitoneal; outline: as §1
[22] = test system: Rattus norvegicus; experiment: Dopa accumulation in GBL-treated rats after the administration at a dose of 10 mg/Kg; format: functional; outline: as §8
[23] = test system: Rattus norvegicus; experiment: Dopa accumulation in GBL-treated rats after the administration at a dose of 0.3 mg/Kg; format: functional; outline: as §8
[24] = test system: Rattus norvegicus; experiment: Effect on serum corticosterone level in whole rat brain when 10 mg/kg was administered intraperitoneally; format: functional; settings: route intraperitoneal
Outline: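 Rats dosed ip at 10 mg/kg. Serum corticosterone was determined spectrofluorometrically and reported in µg/100 mL, as % change from vehicle. Values are mean ± standard error for five rats per group. Significance versus control was taken at P<0.05.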

[25] = test system: Rattus norvegicus; experiment: as §6

SMILES	Turnover [1] [nmol/g]	IC50 [2] [µM]	Inhibition [3] [%]	Turnover [4]	IC50 [5] [µM]	Turnover [6] [nmol/g]	Turnover [7] [ng/mL]	Turnover [8] [nmol/g]	further results
CCNC1CCc2n[nH]cc2C1 (centres undefined)	0.55	11.6	91	16.6 µg/100 mL	0.61	0.4	1.6	6.39	–
CCCCNC1CCc2n[nH]cc2C1 (centres undefined)	0.53	–	–	5.8 µg/100 mL	–	0.36	13.4	3.9	inhibition [9]: inactive
CCCN(C)C1CCc2n[nH]cc2C1 (centres undefined)	0.43	–	–	41 µg/100 mL	–	–	2	5.16	IC50 [10]: 8.33 µM; IC50 [11]: 1.23 µM; inhibition in vivo at 5 mg/kg [12]: 82%; Turnover [13]: 0.22 nmol/g
c1ccc(CCNC2CCc3n[nH]cc3C2)cc1 (centres undefined)	0.51	> 10	–	7.7 µg/100 mL	–	0.34	6	3.65	inhibition [9]: inactive
CCCN[C@@H]1Cc2c[nH]nc2C[C@H]1CCCSC	–	–	–	–	–	–	7.8	–	Displacement [14]: 10%; inhibition [9]: inactive; Displacement [15]: 45%
CCCN(CCCSC)C1CCc2n[nH]cc2C1 (centres undefined)	0.28	3.99	90	48 µg/100 mL	0.31	0.16	1.1	4.92	–
CCCCN(CCC)C1CCc2n[nH]cc2C1 (centres undefined)	0.39	–	–	38.6 ng/mL	–	–	1.9	4.94	IC50 [10]: 10 µM; IC50 [11]: 0.33 µM; inhibition in vivo at 5 mg/kg [12]: 83%
c1csc(CCNC2CCc3n[nH]cc3C2)c1 (centres undefined)	0.49	> 10	–	5.5 µg/100 mL	9.16	0.38	7.9	3.47	inhibition [9]: inactive
CCCN[C@@H]1Cc2c[nH]nc2C[C@H]1CCCOC	–	–	44	–	–	–	4.6	–	Displacement [14]: 12%; Displacement [15]: 50%
CCCCNC1CCc2[nH]ncc2C1 (centres undefined)	–	> 10	–	–	> 10	–	–	–	–
CCCN[C@@H]1Cc2c[nH]nc2C[C@H]1CCCO	–	–	46	–	–	–	4.4	–	Displacement [14]: 10%; Displacement [15]: 45%
CCCN[C@@H]1Cc2c[nH]nc2C[C@H]1CCC	–	–	–	–	–	–	5.1	–	Displacement [16]: 41%; Displacement [17]: 9%
CCCNC1CCc2n[nH]cc2C1 (centres undefined)	0.51	15.2	78	31.7 µg/100 mL	0.065	0.51	2.4	–	Accumulation [18]: 23.1 nM/g; Accumulation [19]: 24.8 nM/g; Accumulation [20]: 16.9 nM/g; Turnover [21]: 4.86 nmol/g; Accumulation [22]: 12.1 nM/g; Accumulation [23]: 25.2 nM/g
CCCN(CCc1cccs1)C1CCc2n[nH]cc2C1 (centres undefined)	0.43	1.41	73	17.3 µg/100 mL	0.16	0.24	2.8	4.78	–
CCCN1C[C@H](CSC)C[C@@H]2c3cccc4[nH]cc(c34)C[C@H]21 [PERGOLIDE]	0.53	–	88	–	–	–	2	6.42	Turnover [24]: 54 µg/100 mL; Turnover [13]: 0.32 nmol/g
CCCN(CCc1ccccc1)C1CCc2n[nH]cc2C1 (centres undefined)	0.4	1.06	87	17.5 µg/100 mL	0.14	0.23	1.4	4.41	–
CSCCCNC1CCc2n[nH]cc2C1 (centres undefined)	0.49	> 10	–	3.8 µg/100 mL	2.03	0.27	9.9	3.91	inhibition [9]: inactive
CCCNC1CCc2nc(N)sc2C1 (centres undefined)	0.35	> 1	78	54 µg/100 mL	–	–	3.7	5.08	Turnover [25]: 0.15 nmol/g
